ChEMBL document CHEMBL4330087, “Synthesis, antimicrobial activity, attenuation of aminoglycoside resistance in MRSA, and ribosomal A-site binding of pyrene-neomycin conjugates” (Eur J Med Chem, 2019)
Calls of active or inactive are those of the source. The rule behind the calls is not given here.

Tests used:
[1] = test system: Ribosomal RNA A-site; assay: Displacement of F-NEO from Escherichia coli rRNA-A site after 10 to 20 mins by fluorescence assay relative to NEO; format: nucleic-acid assay; set-up: concentration or dose not given beside the values
Procedure, shortened: (§1)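 100 nM F-NEO:A-site complex in 10 mM HEPES, 50 mM NaCl, 0.04 mM EDTA, pH 7.0, mixed with ligand and incubated 10-20 min at room temperature. Fluorescence read at ex 485/em 525 nm, in duplicate. Percent binding was computed from the intensities of ligand-treated complex, complex without ligand, and complex with neomycin.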

[2] = test system: Ribosomal RNA A-site; assay: Displacement of F-NEO from human cytosolic rRNA-A site after 10 to 20 mins by fluorescence assay relative to NEO; format: nucleic-acid assay; set-up: concentration or dose not given beside the values; procedure, shortened: as §1
[3] = test system: Ribosomal RNA A-site; assay: Displacement of F-NEO from human mitochondrial rRNA-A site after 10 to 20 mins by fluorescence assay relative to NEO; format: nucleic-acid assay; set-up: concentration or dose not given beside the values; procedure, shortened: as §1
[4] = organism: Homo sapiens; assay: Displacement of F-NEO from human mitochondrial rRNA-A site C1410U mutant after 10 to 20 mins by fluorescence assay relative to NEO; set-up: concentration or dose not given beside the values; procedure, shortened: as §1
[5] = organism: Homo sapiens; assay: Displacement of F-NEO from human mitochondrial rRNA-A site A1490G mutant after 10 to 20 mins by fluorescence assay relative to NEO; procedure, shortened: as §1
[6] = test system: Ribosomal RNA A-site; assay: Displacement of F-NEO from Escherichia coli rRNA-A site after 10 to 20 mins by fluorescence assay; format: nucleic-acid assay
Procedure, shortened: (§2)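 A 100 nM F-NEO:A-site RNA complex in 10 mM HEPES, 50 mM NaCl, 0.04 mM EDTA, pH 7.0 was titrated with 2-fold dilutions of ligand from 20 to 0.009 μM, or from 60 or 40 μM for weaker ligands. Incubated 10-20 min at room temperature, fluorescence read at ex 485/em 525 nm. IC50 from dose-response curve fit.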

[7] = target: Ribosomal RNA A-site; assay: Displacement of F-NEO from human cytosolic rRNA-A site after 10 to 20 mins by fluorescence assay; format: nucleic-acid assay; procedure, shortened: as §2
[8] = target: Ribosomal RNA A-site; assay: Displacement of F-NEO from human mitochondrial rRNA-A site after 10 to 20 mins by fluorescence assay; format: nucleic-acid assay; procedure, shortened: as §2
[9] = test system: Staphylococcus aureus; assay: Antibacterial activity against NEO-sensitive Staphylococcus aureus 25923 at 6.25 uM after 15 to 20 hrs by CLSI protocol based microdilution assay relative to control; format: functional
Procedure, shortened: (§3)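 Single-concentration screen at 6.25 μM against exponential-phase cultures, in duplicate, with NEO as reference. Enterococcus was grown in BHI broth, M. smegmatis in TS broth with 0.05% Tween 80, and all other strains in TS broth. The 1% DMSO water vehicle was added to broth (background) and culture (growth control). Incubation was 37 °C, humidified, 15-20 h. Result is percent growth inhibition.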

[10] = test system: Staphylococcus aureus; assay: Antibacterial activity against NEO-sensitive Staphylococcus aureus harboring NorA mutant at 6.25 uM after 15 to 20 hrs by CLSI protocol based microdilution assay relative to control; format: functional
Procedure, shortened: (§4)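 Exponential-phase cultures were exposed to 6.25 μM compound in duplicate with neomycin as reference, at 37 °C in a humidified incubator for 15-20 h. Broth and culture controls received sterile water with 1% DMSO. Percent growth inhibition was calculated against the growth and background controls.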

[11] = test system: Staphylococcus epidermidis; assay: Antibacterial activity against NEO-sensitive Staphylococcus epidermidis 12384 at 6.25 uM after 15 to 20 hrs by CLSI protocol based microdilution assay relative to control; format: functional; procedure, shortened: as §3
[12] = test system: Staphylococcus aureus; assay: Antibacterial activity against methicillin-resistant Staphylococcus aureus 33591 at 6.25 uM after 15 to 20 hrs by CLSI protocol based microdilution assay relative to control; format: functional; procedure, shortened: as §4
[13] = test system: Staphylococcus aureus; assay: Antibacterial activity against methicillin-resistant Staphylococcus aureus A960649 at 6.25 uM after 15 to 20 hrs by CLSI protocol based microdilution assay relative to control; format: functional; procedure, shortened: as §4
[14] = test system: Staphylococcus aureus; assay: Antibacterial activity against methicillin-resistant Staphylococcus aureus SU-5 at 6.25 uM after 15 to 20 hrs by CLSI protocol based microdilution assay relative to control; format: functional; procedure, shortened: as §4
[15] = test system: Staphylococcus aureus; assay: Antibacterial activity against methicillin-resistant Staphylococcus aureus M0602 at 6.25 uM after 15 to 20 hrs by CLSI protocol based microdilution assay relative to control; format: functional; procedure, shortened: as §4
[16] = test system: Streptococcus pyogenes; assay: Antibacterial activity against NEO-resistant Streptococcus pyogenes C203 at 6.25 uM after 15 to 20 hrs by CLSI protocol based microdilution assay relative to control; format: functional; procedure, shortened: as §4
[17] = test system: Enterococcus faecalis; assay: Antibacterial activity against NEO-intermediate sensitive Enterococcus faecalis ATCC 29212 at 6.25 uM after 15 to 20 hrs by CLSI protocol based microdilution assay relative to control; format: functional; procedure, shortened: as §3
[18] = test system: Enterococcus faecium; assay: Antibacterial activity against NEO-intermediate sensitive Enterococcus faecium BM4105-RF at 6.25 uM after 15 to 20 hrs by CLSI protocol based microdilution assay relative to control; format: functional; procedure, shortened: as §3
[19] = test system: Mycolicibacterium smegmatis; assay: Antibacterial activity against NEO-sensitive Mycobacterium smegmatis at 6.25 uM after 15 to 20 hrs by CLSI protocol based microdilution assay relative to control; format: functional; procedure, shortened: as §3
[20] = test system: Listeria monocytogenes; assay: Antibacterial activity against NEO-sensitive Listeria monocytogenes ATCC 19115 at 6.25 uM after 15 to 20 hrs by CLSI protocol based microdilution assay relative to control; format: functional; procedure, shortened: as §3
[21] = test system: Escherichia coli; assay: Antibacterial activity against NEO-sensitive Escherichia coli ATCC 25922 at 6.25 uM after 15 to 20 hrs by CLSI protocol based microdilution assay relative to control; format: functional; procedure, shortened: as §3
[22] = test system: Escherichia coli; assay: Antibacterial activity against NEO-sensitive Escherichia coli harboring TolC mutant at 6.25 uM after 15 to 20 hrs by CLSI protocol based microdilution assay relative to control; format: functional; procedure, shortened: as §4
[23] = test system: Acinetobacter baumannii; assay: Antibacterial activity against NEO-sensitive Acinetobacter baumannii ATCC 19606 at 6.25 uM after 15 to 20 hrs by CLSI protocol based microdilution assay relative to control; format: functional, ATCC 19606 = CIP 70.34 = JCM 6841; procedure, shortened: as §3
[24] = test system: Pseudomonas aeruginosa; assay: Antibacterial activity against NEO-resistant Pseudomonas aeruginosa 27853 at 6.25 uM after 15 to 20 hrs by CLSI protocol based microdilution assay relative to control; format: functional; procedure, shortened: as §4
[25] = test system: Klebsiella oxytoca; assay: Antibacterial activity against NEO-sensitive Klebsiella oxytoca HM-625 at 6.25 uM after 15 to 20 hrs by CLSI protocol based microdilution assay relative to control; format: functional; procedure, shortened: as §3
[26] = Antibacterial activity against NEO-sensitive Enterobacter cloacae 13047 at 6.25 uM after 15 to 20 hrs by CLSI protocol based microdilution assay relative to control; format: functional, Enterobacter cloacae subsp. cloacae, ATCC 13047; procedure, shortened: as §3
[27] = Inhibition of Eis (unknown origin)
[28] = Inhibition of AAC(3)-4 (unknown origin)
[29] = Inhibition of AAC(6')-1e (unknown origin)
[30] = Inhibition of AAC(2')-1c (unknown origin)
[31] = Inhibition of APH(3')-1a (unknown origin)
[32] = Inhibition of APH(2\")-1a (unknown origin)

| SMILES | inhibition [1] [%] | inhibition [2] [%] | inhibition [3] [%] | inhibition [4] [%] | inhibition [5] [%] | IC50 [6] [nM] | IC50 [7] [nM] | IC50 [8] [nM] | Activity [9] [%] | Activity [10] [%] | Activity [11] [%] | Activity [12] [%] | Activity [13] [%] | Activity [14] [%] | Activity [15] [%] | Activity [16] | Activity [17] [%] | Activity [18] [%] | Activity [19] [%] | Activity [20] [%] | other results |
| --- | --- | --- | --- | --- | --- | --- | --- | --- | --- | --- | --- | --- | --- | --- | --- | --- | --- | --- | --- | --- | --- |
| NC[C@@H]1O[C@H](O[C@H]2[C@@H](O)[C@H](O[C@@H]3[C@@H](O)[C@H](N)C[C@H](N)[C@H]3O[C@H]3O[C@H](CN)[C@@H](O)[C@H](O)[C@H]3N)O[C@@H]2CSCCNC(=S)NCCCCCCNC(=O)CCCc2ccc3ccc4cccc5ccc2c3c45)[C@H](N)[C@@H](O)[C@@H]1O | 64 | 75 | 70 | 91 | 58 | 254 | 252 | 235 | 98 | 100 | 80 | 47 | 87 | 0 | 0 | inactive | 51 | 18 | 61 | 91 | Activity [21]: 11%; Activity [22]: 100%; Activity [23]: 8%; Activity [24]: 14%; Activity [25]: 21%; Activity [26]: 29%; inhibition [27]: Active; inhibition [28]: Active; inhibition [29]: Active; inhibition [30]: Active; inhibition [31]: Active; inhibition [32]: Active |
| NC[C@@H]1O[C@H](O[C@H]2[C@@H](O)[C@H](O[C@@H]3[C@@H](O)[C@H](N)C[C@H](N)[C@H]3O[C@H]3O[C@H](CN)[C@@H](O)[C@H](O)[C@H]3N)O[C@@H]2CSCCNC(=O)Cc2ccc3ccc4cccc5ccc2c3c45)[C@H](N)[C@@H](O)[C@@H]1O | 101 | 114 | 102 | 103 | 102 | 95 | 97 | 90 | 48 | 60 | 81 | 0 | 7 | 39 | 32 | inactive | 20 | 15 | 43 | 52 | Activity [21]: 0%; Activity [22]: 100%; Activity [23]: 6%; Activity [24]: 0%; Activity [25]: 16%; Activity [26]: 5%; inhibition [27]: Active; inhibition [28]: Active; inhibition [29]: Active; inhibition [30]: Active; inhibition [31]: Active; inhibition [32]: Active |
| NC[C@@H]1O[C@H](O[C@H]2[C@@H](O)[C@H](O[C@@H]3[C@@H](O)[C@H](N)C[C@H](N)[C@H]3O[C@H]3O[C@H](CN)[C@@H](O)[C@H](O)[C@H]3N)O[C@@H]2CNC(=O)CCCc2ccc3ccc4cccc5ccc2c3c45)[C@H](N)[C@@H](O)[C@@H]1O | 99 | 99 | 89 | 103 | 88 | 170 | 200 | 465 | 12 | 43 | 80 | 23 | 35 | 22 | 19 | 23% | 0 | 0 | 38 | 22 | Activity [21]: 8%; Activity [22]: 54%; Activity [23]: 5%; Activity [24]: 11%; Activity [25]: 5%; Activity [26]: 5%; inhibition [27]: Active; inhibition [28]: Active; inhibition [29]: Active; inhibition [30]: Active; inhibition [31]: Active; inhibition [32]: Active |
